Experimental data published in paper PMC2688716 (European neuropsychopharmacology : the journal of the …, 2008).
Where a name gives a salt, the structure may show the parent alone.

Assays:
[1] = target: Muscarinic, peripheral receptor; test: Radioligand binding, muscarinic peripheral; details: 0.3 nM [3H]QNB; nonspecific 0.1 μM atropine; guinea pig bladder; by NOVASCREEN; >10,000 = less than 30% displacement
[2] = target: Melatonin receptor; test: Radioligand binding, melatonin receptors; details: 70 pM [125I]2-Iodomelatonin; nonspecific 0.1 μM 2-iodomelatonin; chicken brain; by NOVASCREEN; >10,000 = less than 30% displacement
Method in brief: (§1)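 Run by a contract screening service. Binding was measured in tissue homogenates. Ki was calculated with the Cheng-Prusoff equation from separately determined Kd values and reported as mean ± SEM of replicate assays.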

[3] = target: Calcium, type N ion channel (Rattus norvegicus, UniProt Q02294); test: Radioligand binding, calcium channel type N; details: 0.01 nM [125I]ω-conotoxin GVIA; nonspecific 0.1 μM ω-conotoxin GVIA; rat cerebral cortex; by NOVASCREEN; >10,000 = less than 30% displacement
[4] = target: Serotonin transporter (Rattus norvegicus, UniProt P31652); test: Radioligand binding, serotonin transporter; details: 0.2 nM [3H]paroxetine; nonspecific 1.5 μM imipramine; rat brainstem; 90 min at 25° C; in-house; >10,000 = less than 30% displacement
[5] = target: Potassium, ATP-sensitive ion channel; test: Radioligand binding, ATP-sensitive potassium channel; details: 0.2 nM [3H]glibenclamide; nonspecific 0.1 μM glibenclamide; rat cerebral cortex; by NOVASCREEN; >10,000 = less than 30% displacement
Method in brief: as §1

[6] = tested on: male, Swiss Webster mice; test: Dopamine assay, cerebellum; type: in vivo, mouse; details: AC927 10 mg/kg pretreatment + methamphetamine 5 mg/kg; Tukey q=4.55, P < 0.05
[7] = ref Matsumoto and Mack, 2001; Matsumoto et al., 2002, 2003; cited from earlier work
[8] = tested on: male, Swiss Webster mice; test: Locomotor activity measurements; type: in vivo, mouse; details: i.p.
[9] = tested on: male, Swiss Webster mice; test: Core body temperature measurements; type: in vivo, mouse; details: AC927 5–20 mg/kg, i.p., 4 times at 2 h intervals; measured 1 h after each injection
[10] = tested on: male, Swiss Webster mice; test: Dopamine transporter; details: 4 times at 2 h intervals
[11] = tested on: tumor cells; details: through a σ receptor-mediated mechanism; ref Crawford et al., 2002; cited from earlier work
[12] = tested on: male, Swiss Webster mice; test: Dopamine assay, striatum; type: in vivo, mouse; details: AC927 10 mg/kg pretreatment + methamphetamine 5 mg/kg; Tukey q=5.58, P < 0.01
[13] = target: Muscarinic, central receptor; test: Radioligand binding, muscarinic central; details: 0.15 nM [3H]QNB; nonspecific 0.1 μM atropine; rat cerebral cortex; by NOVASCREEN; >10,000 = less than 30% displacement
[14] = tested on: NG108-15 cells; test: Cytotoxicity; type: cell-based; details: methamphetamine 10–300 μM; 24 h and 48 h; 37° C; P < 0.0001

Serotonin transporter, sequence (P31652 whole entry): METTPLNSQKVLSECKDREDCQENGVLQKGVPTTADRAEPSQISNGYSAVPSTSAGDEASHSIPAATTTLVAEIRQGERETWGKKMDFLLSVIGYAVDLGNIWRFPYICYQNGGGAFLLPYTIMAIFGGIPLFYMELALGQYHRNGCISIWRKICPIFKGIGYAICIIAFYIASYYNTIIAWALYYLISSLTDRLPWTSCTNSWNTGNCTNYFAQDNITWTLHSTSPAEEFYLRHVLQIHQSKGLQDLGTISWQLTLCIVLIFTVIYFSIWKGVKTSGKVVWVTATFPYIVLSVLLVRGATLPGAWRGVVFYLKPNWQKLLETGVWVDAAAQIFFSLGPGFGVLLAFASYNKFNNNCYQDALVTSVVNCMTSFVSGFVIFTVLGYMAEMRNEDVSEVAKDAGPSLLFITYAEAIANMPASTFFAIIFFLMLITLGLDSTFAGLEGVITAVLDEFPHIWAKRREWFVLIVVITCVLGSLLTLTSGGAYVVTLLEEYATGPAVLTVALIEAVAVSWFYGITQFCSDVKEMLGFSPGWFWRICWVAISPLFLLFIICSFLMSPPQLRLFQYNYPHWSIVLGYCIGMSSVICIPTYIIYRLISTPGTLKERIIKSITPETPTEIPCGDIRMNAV
Calcium, type N ion channel, sequence (P54287 whole entry): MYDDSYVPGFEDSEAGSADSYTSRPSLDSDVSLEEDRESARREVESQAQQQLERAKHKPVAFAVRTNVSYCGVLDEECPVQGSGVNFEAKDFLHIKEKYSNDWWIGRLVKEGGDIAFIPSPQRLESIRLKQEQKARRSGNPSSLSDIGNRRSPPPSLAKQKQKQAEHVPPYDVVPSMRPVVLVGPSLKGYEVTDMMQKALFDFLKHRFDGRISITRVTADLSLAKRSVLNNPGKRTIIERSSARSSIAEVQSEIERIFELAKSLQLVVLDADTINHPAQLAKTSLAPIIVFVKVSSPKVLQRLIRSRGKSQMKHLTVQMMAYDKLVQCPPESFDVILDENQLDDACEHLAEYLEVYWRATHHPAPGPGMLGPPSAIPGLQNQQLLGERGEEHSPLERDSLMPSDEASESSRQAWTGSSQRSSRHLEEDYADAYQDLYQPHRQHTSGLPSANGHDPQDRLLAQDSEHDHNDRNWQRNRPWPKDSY
Calcium, type N ion channel, sequence (P54290 945-1091, further chain): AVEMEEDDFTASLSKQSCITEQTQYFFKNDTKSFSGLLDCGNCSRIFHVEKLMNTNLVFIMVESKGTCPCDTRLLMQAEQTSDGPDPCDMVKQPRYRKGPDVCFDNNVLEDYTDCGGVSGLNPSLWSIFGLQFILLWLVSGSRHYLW
Calcium, type N ion channel, sequence (Q02294 whole entry): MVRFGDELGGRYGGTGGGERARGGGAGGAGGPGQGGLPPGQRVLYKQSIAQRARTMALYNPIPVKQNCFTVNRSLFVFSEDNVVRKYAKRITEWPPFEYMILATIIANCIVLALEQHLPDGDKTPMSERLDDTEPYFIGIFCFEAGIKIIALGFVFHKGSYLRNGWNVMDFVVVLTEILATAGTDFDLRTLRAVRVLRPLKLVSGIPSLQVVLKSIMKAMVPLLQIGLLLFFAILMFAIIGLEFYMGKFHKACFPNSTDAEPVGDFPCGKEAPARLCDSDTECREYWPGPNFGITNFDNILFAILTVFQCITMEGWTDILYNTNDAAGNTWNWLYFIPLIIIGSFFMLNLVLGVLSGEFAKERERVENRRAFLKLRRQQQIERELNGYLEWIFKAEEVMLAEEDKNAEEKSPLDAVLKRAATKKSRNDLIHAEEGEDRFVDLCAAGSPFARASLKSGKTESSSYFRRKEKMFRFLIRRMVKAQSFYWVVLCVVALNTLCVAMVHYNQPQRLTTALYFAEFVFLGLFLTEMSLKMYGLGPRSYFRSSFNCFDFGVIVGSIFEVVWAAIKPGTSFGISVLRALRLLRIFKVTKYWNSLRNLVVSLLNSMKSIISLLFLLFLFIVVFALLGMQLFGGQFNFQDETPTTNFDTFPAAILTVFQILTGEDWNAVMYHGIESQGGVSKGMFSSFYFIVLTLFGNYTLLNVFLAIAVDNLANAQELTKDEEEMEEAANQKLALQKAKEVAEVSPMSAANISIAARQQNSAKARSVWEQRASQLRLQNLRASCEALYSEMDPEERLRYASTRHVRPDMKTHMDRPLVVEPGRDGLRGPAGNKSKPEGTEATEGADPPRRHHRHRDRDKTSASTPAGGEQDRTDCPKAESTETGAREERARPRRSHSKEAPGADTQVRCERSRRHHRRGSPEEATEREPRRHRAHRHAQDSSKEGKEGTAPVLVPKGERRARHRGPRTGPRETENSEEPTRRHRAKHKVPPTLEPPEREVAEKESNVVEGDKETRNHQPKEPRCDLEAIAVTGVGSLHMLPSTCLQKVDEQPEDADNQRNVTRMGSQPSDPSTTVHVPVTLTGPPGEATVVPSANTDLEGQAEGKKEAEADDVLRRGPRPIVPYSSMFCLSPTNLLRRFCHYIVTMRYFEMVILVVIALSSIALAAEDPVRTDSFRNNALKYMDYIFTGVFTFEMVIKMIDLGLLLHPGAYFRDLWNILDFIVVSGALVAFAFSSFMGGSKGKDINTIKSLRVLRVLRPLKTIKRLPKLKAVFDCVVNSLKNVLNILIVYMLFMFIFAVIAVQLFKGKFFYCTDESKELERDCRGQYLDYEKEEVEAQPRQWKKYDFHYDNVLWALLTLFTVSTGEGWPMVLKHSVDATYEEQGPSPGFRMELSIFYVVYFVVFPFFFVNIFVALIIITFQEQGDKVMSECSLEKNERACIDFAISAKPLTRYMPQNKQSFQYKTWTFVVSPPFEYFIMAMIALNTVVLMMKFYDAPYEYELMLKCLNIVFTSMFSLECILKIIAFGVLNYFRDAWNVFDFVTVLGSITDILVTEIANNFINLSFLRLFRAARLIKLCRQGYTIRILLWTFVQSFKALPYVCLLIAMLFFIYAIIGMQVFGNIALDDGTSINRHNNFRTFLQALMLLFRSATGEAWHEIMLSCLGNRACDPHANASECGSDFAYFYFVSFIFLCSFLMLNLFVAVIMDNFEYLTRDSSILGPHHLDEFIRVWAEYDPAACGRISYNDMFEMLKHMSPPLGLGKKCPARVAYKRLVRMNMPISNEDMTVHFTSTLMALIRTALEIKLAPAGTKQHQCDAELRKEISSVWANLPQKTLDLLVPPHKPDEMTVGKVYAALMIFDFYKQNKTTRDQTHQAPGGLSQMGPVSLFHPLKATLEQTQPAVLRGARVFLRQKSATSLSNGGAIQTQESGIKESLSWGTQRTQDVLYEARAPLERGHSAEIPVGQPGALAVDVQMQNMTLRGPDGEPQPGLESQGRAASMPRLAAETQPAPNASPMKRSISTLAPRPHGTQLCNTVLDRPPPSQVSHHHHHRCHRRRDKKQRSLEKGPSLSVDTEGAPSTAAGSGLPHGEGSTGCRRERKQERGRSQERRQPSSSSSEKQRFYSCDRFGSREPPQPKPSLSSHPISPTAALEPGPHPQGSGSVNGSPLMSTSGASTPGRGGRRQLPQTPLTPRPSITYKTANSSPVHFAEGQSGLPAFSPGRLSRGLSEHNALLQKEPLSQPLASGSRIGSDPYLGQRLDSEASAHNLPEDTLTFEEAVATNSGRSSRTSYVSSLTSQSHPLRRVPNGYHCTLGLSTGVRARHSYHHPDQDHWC
Calcium, type N ion channel, sequence (P54290 25-944, further chain): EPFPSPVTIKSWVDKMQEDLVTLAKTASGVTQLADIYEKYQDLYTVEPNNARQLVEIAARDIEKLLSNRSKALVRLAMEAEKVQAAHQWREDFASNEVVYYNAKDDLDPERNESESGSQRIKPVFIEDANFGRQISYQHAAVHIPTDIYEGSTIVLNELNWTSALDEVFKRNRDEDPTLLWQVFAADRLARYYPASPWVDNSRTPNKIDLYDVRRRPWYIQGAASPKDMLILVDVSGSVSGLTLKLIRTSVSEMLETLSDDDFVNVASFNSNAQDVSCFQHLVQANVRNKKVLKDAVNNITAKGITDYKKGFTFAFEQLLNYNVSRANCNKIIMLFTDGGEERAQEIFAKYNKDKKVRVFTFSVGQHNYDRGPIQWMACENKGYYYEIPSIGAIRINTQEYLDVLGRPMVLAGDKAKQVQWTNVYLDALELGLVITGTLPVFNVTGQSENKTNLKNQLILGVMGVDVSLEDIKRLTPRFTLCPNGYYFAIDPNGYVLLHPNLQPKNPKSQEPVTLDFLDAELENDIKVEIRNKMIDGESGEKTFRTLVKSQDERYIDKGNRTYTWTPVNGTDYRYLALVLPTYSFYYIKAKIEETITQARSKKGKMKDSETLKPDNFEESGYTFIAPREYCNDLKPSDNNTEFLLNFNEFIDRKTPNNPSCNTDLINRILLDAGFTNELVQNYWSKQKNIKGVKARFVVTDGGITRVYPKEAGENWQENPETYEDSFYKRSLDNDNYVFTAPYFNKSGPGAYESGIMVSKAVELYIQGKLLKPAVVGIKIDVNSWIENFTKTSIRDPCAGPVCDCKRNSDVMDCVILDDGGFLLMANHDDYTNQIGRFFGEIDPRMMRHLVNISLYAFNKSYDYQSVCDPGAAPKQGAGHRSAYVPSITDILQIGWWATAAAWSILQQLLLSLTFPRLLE

O=C(O)C(=O)O.c1ccc(CCN2CCCCC2)cc1 [AC927, N-phenethylpiperidine oxalate]
Ki [1]: > 10 µM
Ki [2]: > 10 µM
Ki [3]: > 10 µM
Ki [4]: > 10 µM
Ki [5]: > 10 µM
Methamphetamine-induced cerebellar dopamine depletion, AC927 10 mg/kg [6]: significantly attenuated
Acute locomotor stimulant effects of cocaine [7]: significantly attenuate the acute locomotor stimulant effects of cocaine
Locomotor activity, dose response of AC927 alone ([8]; AC927 0–20 mg/kg, activity quantified for 30 min, F(2,23)=7.45, P < 0.005): dose dependently decreased locomotor activity
Locomotor activity vs. saline control ([8]; AC927 alone 10 mg/kg, q=1.09, n.s.): did not differ significantly from the saline control
Locomotor activity vs. saline control ([8]; AC927 alone 20 mg/kg, q=3.80, P < 0.01): differed significantly from the saline control
Core body temperature, AC927 alone [9]: did not significantly change core body temperature
DAT immunoreactivity in striatum, AC927 alone ([10]; AC927 10 mg/kg, i.p. + saline, q=3.56, n.s.): no significant effects on DAT expression
Apoptosis in tumor cells [11]: attenuate apoptosis in tumor cells
Methamphetamine-induced striatal dopamine depletion, AC927 10 mg/kg [12]: significantly attenuated
Ki [13]: > 10 µM

CN[C@@H](C)Cc1ccccc1 [Methamphetamine, Methamphetamine hydrochloride, reference compound]
Locomotor activity, dose response of methamphetamine ([8]; methamphetamine 0–1 mg/kg, activity quantified for 30 min, F(3,34)=5.93, P < 0.005): progressive increase in locomotor activity
Locomotor activity vs. saline control ([8]; methamphetamine 1 mg/kg, Dunnett q=3.61, P < 0.01): differed significantly from the saline control
DAT immunoreactivity in striatum, methamphetamine ([10]; methamphetamine 5 mg/kg, i.p., one week later, q=14.26, P < 0.001): significant reduction in DAT immunoreactivity
Cytotoxicity (cell morphology score), methamphetamine [14]: concentration dependent increase in neurotoxicity
